# Tests used:
# [1] = target: T1, Hepatocyte growth factor receptor (Homo sapiens, UniProt P08581); assay: Inhibition of recombinant c-Met kinase domain (unknown origin) incubated for 30 mins using gastrin peptide substrate by HTRF assay
# [2] = Half life in Sprague-Dawley rat at 0.25 mg/kg, iv; format: ADME, organism-based; design: dose 0.25 mg/kg, route intravenous; details: in vivo
# [3] = Volume of distribution at steady state in Sprague-Dawley rat at 0.25 mg/kg, iv; format: ADME, organism-based; design: dose 0.25 mg/kg, route intravenous; details: in vivo, read-out: Vdss
# How it was run: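 Male Sprague-Dawley rats were given a single IV dose of 0.25 mg/kg. The vehicle was DMSO, or for some compounds 20% (w/v) hydroxypropyl β-cyclodextrin in water adjusted to pH 3.5 with MSA. NC marks cases where the terminal disposition rate constant could not be characterized for lack of slope.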
# [4] = target: T1, Hepatocyte growth factor receptor; assay: Inhibition of HGF-stimulated c-Met autophosphorylation in serum starved human PC3 cells pre-incubated for 1 hr followed by human recombinant HGF stimulation for 10 mins by quantitative electrochemiluminescence immunoassay; format: cell-based, PC-3
# How it was run: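 Serum-starved PC-3 cells (plated in high-glucose DMEM/10% FBS, then 16 h in low-glucose DMEM with 0.1% BSA) were treated with a 10-point inhibitor dilution for 1 h at 37 °C. Cells were then stimulated with 200 ng/mL recombinant human HGF for 10 min and lysed. Phospho-c-Met was captured with biotinylated anti-c-Met and 4G10 by electrochemiluminescence. IC50, n ≥ 2.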
# [5] = Oral bioavailability in Sprague-Dawley rat at 2 mg/kg; format: ADME, organism-based; details: in vivo
# How it was run: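 Male Sprague-Dawley rats given 2.0 mg/kg orally in 2% (w/v) hydroxypropylmethylcellulose, 1% (w/v) Tween 80 in water, pH 2.2 (adjusted with HCl or MSA). Some inhibitors instead used 10% (v/v) dimethylacetamide in the same vehicle.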
# [6] = AUC (0 to infinity) in Sprague-Dawley rat at 0.25 mg/kg, iv; format: ADME, organism-based, Plasma; design: dose 0.25 mg/kg, route intravenous, time infinity; details: Sprague-Dawley, plasma
# [7] = Clearance in Sprague-Dawley rat at 0.25 mg/kg, iv; format: ADME, organism-based; design: dose 0.25 mg/kg, route intravenous; details: Sprague-Dawley, in vivo
# [8] = Drug level in mouse liver microsomes treated with 5-(8-Fluoro-3-(1-(3-methoxyquinolin-6-yl)ethyl)[1,2,4]-triazolo[4,3-a]pyridin-6-yl)-3-methylisoxazole assessed as compound formation in presence of NADPH by LC-MS/MS method; format: ADME
# How it was run: (§1)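 Compound incubated with NADPH in mouse, rat, dog, monkey or human liver microsomes. Metabolites were identified by accurate mass spectrometry and MS/MS, and selected ion chromatograms were used to build metabolite profiles.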
# [9] = tested on: Liver microsome; assay: Drug level in rat liver microsomes treated with 5-(8-Fluoro-3-(1-(3-methoxyquinolin-6-yl)ethyl)[1,2,4]-triazolo[4,3-a]pyridin-6-yl)-3-methylisoxazole assessed as compound formation in presence of NADPH by LC-MS/MS method; format: ADME; how it was run: as §1
# [10] = tested on: Liver microsome; assay: Drug level in dog liver microsomes treated with 5-(8-Fluoro-3-(1-(3-methoxyquinolin-6-yl)ethyl)[1,2,4]-triazolo[4,3-a]pyridin-6-yl)-3-methylisoxazole assessed as compound formation in presence of NADPH by LC-MS/MS method; format: ADME, Canis lupus familiaris; how it was run: as §1
# [11] = target: Cytochrome P450 3A4 (Homo sapiens, UniProt P08684); assay: Inhibition of CYP3A4 (unknown origin); format: ADME
# Sequence of Cytochrome P450 3A4 (P08684 whole entry): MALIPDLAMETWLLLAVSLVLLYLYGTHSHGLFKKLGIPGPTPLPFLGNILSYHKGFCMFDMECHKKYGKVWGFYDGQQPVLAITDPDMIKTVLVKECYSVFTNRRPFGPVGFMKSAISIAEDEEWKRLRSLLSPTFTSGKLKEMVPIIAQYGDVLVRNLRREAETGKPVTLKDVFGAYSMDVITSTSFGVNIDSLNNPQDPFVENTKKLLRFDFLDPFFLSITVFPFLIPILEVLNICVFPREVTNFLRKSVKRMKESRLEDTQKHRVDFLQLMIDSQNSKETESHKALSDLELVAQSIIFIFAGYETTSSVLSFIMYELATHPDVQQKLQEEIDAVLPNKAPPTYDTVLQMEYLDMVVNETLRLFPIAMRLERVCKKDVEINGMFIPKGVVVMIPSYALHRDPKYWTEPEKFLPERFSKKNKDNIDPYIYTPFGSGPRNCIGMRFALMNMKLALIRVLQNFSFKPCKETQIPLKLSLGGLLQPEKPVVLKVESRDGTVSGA
# [12] = target: Cytochrome P450 2D6 (Homo sapiens, UniProt P10635); assay: Inhibition of CYP2D6 (unknown origin); format: ADME
# Sequence of Cytochrome P450 2D6 (P10635 whole entry): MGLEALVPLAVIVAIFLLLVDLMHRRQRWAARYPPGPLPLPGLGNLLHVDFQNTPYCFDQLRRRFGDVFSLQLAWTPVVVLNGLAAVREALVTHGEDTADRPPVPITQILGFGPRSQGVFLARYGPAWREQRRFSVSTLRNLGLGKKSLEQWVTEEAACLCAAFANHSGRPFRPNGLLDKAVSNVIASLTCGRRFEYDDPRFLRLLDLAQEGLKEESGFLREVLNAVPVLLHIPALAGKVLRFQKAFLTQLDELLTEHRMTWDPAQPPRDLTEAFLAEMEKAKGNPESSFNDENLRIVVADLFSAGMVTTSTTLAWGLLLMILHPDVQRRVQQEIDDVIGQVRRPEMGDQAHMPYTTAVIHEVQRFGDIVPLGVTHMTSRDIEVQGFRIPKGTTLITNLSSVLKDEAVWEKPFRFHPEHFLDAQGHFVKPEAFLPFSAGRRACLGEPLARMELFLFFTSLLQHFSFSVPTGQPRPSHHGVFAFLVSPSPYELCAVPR
# [13] = Drug level in monkey liver microsomes treated with 5-(8-Fluoro-3-(1-(3-(2-methoxyethoxy)quinolin-6-yl)ethyl)-[1,2,4]triazolo[4,3-a]pyridin-6-yl)-3-methylisoxazole assessed as compound formation in presence of NADPH by LC-MS/MS method; format: ADME, Macaca mulatta; details: rhesus monkey; how it was run: as §1
# [14] = tested on: Liver microsome; assay: Drug level in human liver microsomes treated with 5-(8-Fluoro-3-(1-(3-(2-methoxyethoxy)quinolin-6-yl)ethyl)-[1,2,4]triazolo[4,3-a]pyridin-6-yl)-3-methylisoxazole assessed as compound formation in presence of NADPH by LC-MS/MS method; format: ADME; how it was run: as §1
# [15] = tested on: Liver microsome; assay: Drug level in rat liver microsomes treated with 5-(8-Fluoro-3-(1-(3-(2-methoxyethoxy)quinolin-6-yl)ethyl)-[1,2,4]triazolo[4,3-a]pyridin-6-yl)-3-methylisoxazole assessed as compound formation in presence of NADPH by LC-MS/MS method; format: ADME; how it was run: as §1
# [16] = Drug level in mouse liver microsomes treated with 5-(8-Fluoro-3-(1-(3-(2-methoxyethoxy)quinolin-6-yl)ethyl)-[1,2,4]triazolo[4,3-a]pyridin-6-yl)-3-methylisoxazole assessed as compound formation in presence of NADPH by LC-MS/MS method; format: ADME; how it was run: as §1
# [17] = tested on: Liver microsome; assay: Drug level in dog liver microsomes treated with 5-(8-Fluoro-3-(1-(3-(2-methoxyethoxy)quinolin-6-yl)ethyl)-[1,2,4]triazolo[4,3-a]pyridin-6-yl)-3-methylisoxazole assessed as compound formation in presence of NADPH by LC-MS/MS method; format: ADME, Canis lupus familiaris; how it was run: as §1
# T1 sequence (P08581 whole entry, the tested form may be a part): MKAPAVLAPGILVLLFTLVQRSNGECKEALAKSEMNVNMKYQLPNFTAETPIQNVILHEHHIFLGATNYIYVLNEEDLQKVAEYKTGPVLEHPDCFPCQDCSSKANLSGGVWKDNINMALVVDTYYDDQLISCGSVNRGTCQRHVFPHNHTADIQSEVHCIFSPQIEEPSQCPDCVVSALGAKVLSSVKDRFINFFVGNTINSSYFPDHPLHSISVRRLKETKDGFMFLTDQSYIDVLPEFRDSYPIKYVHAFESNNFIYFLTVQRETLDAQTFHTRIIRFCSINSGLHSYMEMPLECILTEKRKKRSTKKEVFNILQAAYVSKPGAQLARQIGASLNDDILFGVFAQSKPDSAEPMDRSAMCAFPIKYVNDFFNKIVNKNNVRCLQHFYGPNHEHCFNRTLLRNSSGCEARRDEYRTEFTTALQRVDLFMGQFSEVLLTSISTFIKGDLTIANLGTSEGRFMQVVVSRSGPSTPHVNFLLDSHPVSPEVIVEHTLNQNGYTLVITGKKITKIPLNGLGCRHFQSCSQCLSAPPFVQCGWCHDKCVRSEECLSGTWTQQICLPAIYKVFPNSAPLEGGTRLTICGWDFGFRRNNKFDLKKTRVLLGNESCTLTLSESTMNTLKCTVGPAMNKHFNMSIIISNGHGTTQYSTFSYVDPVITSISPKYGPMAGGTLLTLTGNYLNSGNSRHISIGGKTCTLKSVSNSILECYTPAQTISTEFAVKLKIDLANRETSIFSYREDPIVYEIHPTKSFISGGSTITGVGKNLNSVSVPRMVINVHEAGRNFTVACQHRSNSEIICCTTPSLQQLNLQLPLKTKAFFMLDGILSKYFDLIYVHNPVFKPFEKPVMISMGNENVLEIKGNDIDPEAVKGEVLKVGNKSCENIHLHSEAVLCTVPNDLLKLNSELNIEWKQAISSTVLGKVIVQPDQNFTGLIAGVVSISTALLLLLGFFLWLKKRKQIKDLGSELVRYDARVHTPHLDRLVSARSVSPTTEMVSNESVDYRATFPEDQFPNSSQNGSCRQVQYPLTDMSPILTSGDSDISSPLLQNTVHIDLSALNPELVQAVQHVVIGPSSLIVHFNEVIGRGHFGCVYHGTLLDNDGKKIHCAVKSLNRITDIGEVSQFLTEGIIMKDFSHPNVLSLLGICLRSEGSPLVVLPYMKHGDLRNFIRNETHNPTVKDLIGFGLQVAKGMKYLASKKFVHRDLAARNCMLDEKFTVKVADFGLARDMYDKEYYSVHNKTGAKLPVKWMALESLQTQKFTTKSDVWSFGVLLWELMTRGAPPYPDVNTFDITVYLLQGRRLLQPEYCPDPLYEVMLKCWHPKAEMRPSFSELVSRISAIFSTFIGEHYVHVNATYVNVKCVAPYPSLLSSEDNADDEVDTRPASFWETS
smiles,measurement,setting,value
COc1ccc2c(OCc3nnc4ccc(-c5ccccc5)cn34)ccnc2c1,IC50,[1],31 nM
Cn1cc(-c2cc(F)c3nnc(Cc4ccc5nc(N)sc5c4)n3c2)cn1,IC50,[1],52 nM
Cc1cc(-c2cc(F)c3nnc([C@](C)(F)c4ccc5ncccc5c4)n3c2)sn1,IC50,[1],5 nM
same,half-life,[2],0.72 h
same,Vd,[3],1.07 L/kg
same,IC50,[4],6 nM
same,bioavailability,[5],27%
same,AUC(0-inf),[6],0.37 µM·h
same,clearance,[7],30.2 mL/min/kg
Cc1cc(-c2cc(F)c3nnc([C@@H](C)c4ccc5ncc(O)cc5c4)n3c2)on1,Drug metabolism,[8],metabolite_detected
same,Drug metabolism,[9],metabolite_detected
same,Drug metabolism,[10],metabolite_detected
Fc1cc(-c2cscn2)cn2c(C(F)(F)c3ccc4ncccc4c3)nnc12,IC50,[1],4 nM
same,half-life,[2],0.3 h
same,Vd,[3],0.39 L/kg
same,inhibition (INH),[11],Not Active
same,IC50,[4],7 nM
same,bioavailability,[5],110%
same,AUC(0-inf),[6],0.38 µM·h
same,clearance,[7],27.8 mL/min/kg
same,inhibition (INH),[12],Not Active
COc1cnc2ccc(Cc3nnc4c(F)cc(-c5cnn(C)c5)cn34)cc2c1,IC50,[1],11 nM
COc1cnc2ccc([C@H](C)c3nnc4c(F)cc(-c5cn(C)cn5)cn34)cc2c1,IC50,[1],1 nM
same,half-life,[2],1.3 h
same,Vd,[3],0.37 L/kg
same,IC50,[4],4 nM
same,bioavailability,[5],27%
same,AUC(0-inf),[6],2.7 µM·h
same,clearance,[7],4.33 mL/min/kg
Cc1cc(-c2cc(F)c3nnc([C@@H](C)c4ccc5ncccc5c4)n3c2)sn1,IC50,[1],7 nM
same,half-life,[2],0.33 h
same,Vd,[3],0.38 L/kg
same,IC50,[4],12 nM
same,AUC(0-inf),[6],0.44 µM·h
same,clearance,[7],25.5 mL/min/kg
Cc1cc(-c2cc(F)c3nnc([C@@H](C)c4ccc5ncc(OCCO)cc5c4)n3c2)on1,Drug metabolism,[13],metabolite_detected
same,Drug metabolism,[14],metabolite_detected
same,Drug metabolism,[15],metabolite_detected
same,Drug metabolism,[16],metabolite_detected
same,Drug metabolism,[17],metabolite_detected
Cc1cc(-c2cc(F)c3nnc(C(C)(C)c4ccc5ncc(O)cc5c4)n3c2)on1,IC50,[1],> 400 nM
Fc1cc(-c2cnn(C3CC3)c2)cn2c(C(F)(F)c3ccc4ncccc4c3)nnc12,IC50,[1],24 nM
same,half-life,[2],4.4 h
same,Vd,[3],0.09 L/kg
same,inhibition (INH),[11],Not Active
same,IC50,[4],25 nM
same,bioavailability,[5],40%
same,AUC(0-inf),[6],42.6 µM·h
same,clearance,[7],0.167 mL/min/kg
same,inhibition (INH),[12],Not Active
Fc1cc(-c2ccccn2)cn2c(C(F)(F)c3ccc4ncccc4c3)nnc12,IC50,[1],12 nM
same,inhibition (INH),[11],Not Active
same,IC50,[4],32 nM
same,inhibition (INH),[12],Not Active
COc1ccc2c(OCc3nnc4c(F)cc(-c5ccccc5)cn34)ccnc2c1,IC50,[1],7 nM
Cc1cc(-c2cc(F)c3nnc([C@@H](C)c4ccc5ncc(OCC(=O)O)cc5c4)n3c2)on1,Drug metabolism,[13],metabolite_detected
same,Drug metabolism,[14],metabolite_detected
same,Drug metabolism,[15],metabolite_detected
same,Drug metabolism,[16],metabolite_detected
same,Drug metabolism,[17],metabolite_detected
Cc1cc(-c2cc(F)c3nnc(C(F)(F)c4ccc5ncccc5c4)n3c2)on1,IC50,[1],9 nM
same,half-life,[2],2.5 h
same,Vd,[3],0.13 L/kg
same,inhibition (INH),[11],Not Active
same,IC50,[4],9 nM
same,bioavailability,[5],62%
same,AUC(0-inf),[6],18.5 µM·h
same,clearance,[7],0.667 mL/min/kg
same,inhibition (INH),[12],Not Active
COc1cnc2ccc([C@H](C)c3nnc4c(F)cc(-c5cc(C)ns5)cn34)cc2c1,IC50,[1],9 nM
same,half-life,[2],2.8 h
same,IC50,[4],22 nM
same,AUC(0-inf),[6],10.5 µM·h
Cc1ncc(-c2cc(F)c3nnc(C(F)(F)c4ccc5ncccc5c4)n3c2)s1,IC50,[1],11 nM
same,inhibition (INH),[11],Not Active
same,IC50,[4],35 nM
same,inhibition (INH),[12],Not Active
Cn1cc(-c2cc(F)c3nnc(Cc4ccc5ncc(O)cc5c4)n3c2)cn1,IC50,[1],51 nM

# From ChEMBL document CHEMBL3414463, “Discovery of potent and selective 8-fluorotriazolopyridine c-Met inhibitors” (J Med Chem, 2015)
